# Assay outcomes from PubChem BioAssay.
# This excerpt belongs to a sample that is enriched for hits.
# T cruzi inh: blocks replication of Trypanosoma cruzi. T. cruzi beta-gal in NIH3T3, luminescence, 90 h. inhibition, % (test concentration not listed). 300,000 compounds, 1.4% hits. AID 1885;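 active = mean inhibition across valid replicates above about 55%, limit read from the data; inconclusive = mean below that limit but half or more replicates reach it; inactive = mean below it, under half of replicates reach it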;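 also: signal also drops with host cell toxicity which is not excluded here; higher percent means less beta-gal luminescence so fewer parasites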
#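 System: Mouse NIH/3T3 fibroblasts infected with β-gal-expressing T. cruzi Tulahuen C4 | Quantity: NIH/3T3 cells, 5,000 per well | Reagent: 5000 reporter trypomastigotes per well | Dosing: Compound pinned at 50 nL/well, DMSO | Schedule: 3 h host attachment, then at least 90 h co-culture | Detection: GalScreen luminescence, 60 min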
# Calb FLC: C. albicans growth modulation with fluconazole. 300,000 compounds, 0.57% hits. growth inhibition, % (concentration not given with the values). C. albicans CaCi-2 + fluconazole, Alamar Blue growth, 48 h;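 active = growth inhibition above about 58% in most replicates, limit read from the data, passing the limit was not always enough; inconclusive = exactly half the replicates above a set limit; inactive = most replicates below a set limit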;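 also: all wells also contain fluconazole at 8 µg/ml as a sub-toxic cotreatment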
# NALP3 yeast inh: NALP3 inhibition in yeast. inhibition, % at 10 µM. 330,000 compounds, 0.39% hits. Yeast reconstituted NLRP3/ASC/caspase-1, beta-gal luminescence, 24 h;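 active = inhibition of 50% or more; inactive = inhibition below 50%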
# PolyA inhibitor: yeast polyadenylation inhibition | 300,000 compounds, 0.02% hits | AID 1875 | S. cerevisiae SKY197-pL101 polyadenylation reporter, beta-gal luminescence; efflux-impaired pdr1/pdr3 knockout yeast; score 100 = 6 SD above DMSO | activity score, % at 12 µM;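 active = lowest replicate activity score at least 50, where 100 means six control SD above control mean; inconclusive = lowest score under 50 but half or more replicates reach 50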;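 also: yeast exposed to compound for 9 h at 30 °C; higher score means more reporter readthrough which indicates perturbed polyadenylation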
# NALP1 yeast inh: inhibitors of NALP1 inflammasome in yeast. S. cerevisiae NALP1/ASC/caspase-1 growth, X-gal OD620, 72 h. inhibition, % at 10 µM. 280,000 compounds, 0.61% hits; in the data active = inhibition mostly above about 24%, no sharp cut-off; inactive = mostly below about 32%
# L major viab: inhibitors of Leishmania major promastigote growth. Leishmania major promastigotes, resazurin fluorescence viability. inhibition, % at 10 µM. 200,000 compounds, 9% hits. AID 1063; in the data active = inhibition above about 50%;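 also: promastigotes grown with compound for 44 hours at 28 °C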
# Numbers stand for hits; . = inactive; ? = inconclusive; / = not tested or not shown.
SMILES,T cruzi inh,Calb FLC,NALP3 yeast inh,PolyA inhibitor,NALP1 yeast inh,L major viab
CC(=O)OC(C(=O)NC1CCCCC1)c1ccc(Cl)c(Cl)c1 (configuration not stated),.,.,.,.,.,.
CCCCC1CCC(C(=O)N(C)CC(=O)Nc2cccc(F)c2)CC1 (configuration not stated),.,.,.,.,.,/
COCCn1c(=S)[nH]c2cc(C(=O)N3CCN(c4ccccc4OC)CC3)ccc2c1=O,/,/,.,/,.,.
Cc1c(C(=O)N2CCCCC2)c(S(=O)(=O)NCc2ccc(Cl)cc2)c(C)n1C,.,.,.,.,.,/
COc1ccc(CCN(C)CCC(=O)Nc2ccc(C)cc2)cc1OC,58.6,.,.,.,.,.
CCn1c2ccccc2c2cc(NC(=O)c3cc(OC)c(OC)c(OC)c3)ccc21,56.6,.,.,.,.,.
N#CC1=C(N)NC(SCc2ccc(F)cc2)=C(C#N)C12CCCCC2,/,.,.,.,.,98.5
CC1CC(=O)C2=C(C1)Nc1ccccc1SC2c1ccc(F)cc1 (configuration not stated),.,.,.,.,.,68
O=C(CSc1cccc[n+]1[O-])Nc1cc([N+](=O)[O-])ccc1Cl,.,.,.,.,.,.
Cn1c(CNC(=O)CNC(=O)c2ccccc2)cc(=O)n(C)c1=O,.,.,.,.,.,/
N#CC1=C2SCC(O)(c3ccccc3)N2C(=O)CC1c1ccccc1 (configuration not stated),.,.,.,.,.,92
CCCCCCCCSc1nnc(CSc2nc3nc(C)cc(C)n3n2)o1,.,.,.,.,.,67
Cc1ccoc1C(=O)N1CCN(C(=O)c2occc2C)CC1,.,.,.,.,.,/
CCN1CCS/C1=C/C=C/C1=[N+](CC)CCS1,59,.,/,.,.,100
CCN(CC)CCCNC(=O)c1cc2c(-c3cccc(OC)c3)nn(C)c2s1,.,.,.,.,.,/
CC1CCCC(NS(=O)(=O)c2ccc3c(c2)OCCO3)C1C (configuration not stated),.,.,.,.,27,.
COc1ccc(C(=O)/C=C/C(=O)N(CC(=O)NC2CCCCC2)Cc2ccccc2OC)c(O)c1,89.1,.,/,.,.,.
O=[N+]([O-])c1ccc(O)c(P(=O)(c2ccccc2)c2ccccc2)c1,.,100,.,.,.,/
Cc1ccc(O)c(C2=NCCNC(C(F)(F)C(F)F)=C2)c1,.,.,.,.,.,.
O=C(CNC(=O)c1ccccc1F)N/N=C/c1cc(Br)ccc1OC(=O)/C=C/c1ccco1,.,.,.,.,.,87
COC(=O)C1=C(O)/C(=C\c2sccc2C)N=C1C,.,.,.,.,.,54.2
C=CCn1c(SCc2nc3cc(C(F)(F)F)ccc3c(=O)[nH]2)nc2sc(CC)cc2c1=O,.,.,.,.,.,.
Oc1c(C(c2ccccc2Cl)N2CCCC2)ccc2cccnc12 (configuration not stated),84,105,.,.,.,100
Cc1ccc(C(=O)c2c(NC(=O)CSc3nnc(N)s3)sc3c2CCCC3)cc1,.,.,.,.,.,76
CCOc1cc(CNCCO)cc(Br)c1OCc1ccc(Cl)cc1Cl,.,.,.,.,.,100.7
SMILES,T cruzi inh,Calb FLC,NALP3 yeast inh,PolyA inhibitor,NALP1 yeast inh,L major viab
COc1ccc(/C(C)=N/NC2=NCCN2)cc1Cl,.,.,.,.,.,/
COC(=O)c1cc(C(=O)Nc2nnc(C3CC3)s2)cc([N+](=O)[O-])c1,.,.,.,.,.,.
CCN(CC)CC(=O)n1c2c(c3ccccc31)CCCC2,.,.,.,.,.,.
CN1C=C/C(=C\c2cc[n+](C)c3ccccc23)c2ccccc21,56,?,/,.,.,101
COC(=O)c1sc(N2C(=O)C(=O)/C(=C(/O)c3ccccc3)C2c2ccco2)nc1C (configuration not stated),.,.,.,.,.,.
COc1ccc(C(=O)NC(=S)N(C)C2CCCCC2)cc1,/,.,.,/,.,/
Cn1cccc1-c1cc(C(=O)N2CCc3c([nH]c4ccccc34)C2c2ccccn2)[nH]n1 (configuration not stated),.,98,.,.,.,.
C/C(=C\c1ccccc1)CN1CCC(C(=O)N2CCCCC2)CC1,.,.,.,.,.,.
CCN1CCN(C(=S)NCc2ccc(C)cc2)CC1,.,.,.,.,.,83.4
C/C(=N\OCc1ccc(C#N)cc1)c1cc2ccccc2o1,.,78,.,.,/,/
CCCCNC(=S)Nc1ccc(-c2nc3ccc(C)cc3s2)cc1,.,?,.,.,.,.
CCCCNc1cnn(-c2ccccc2)c(=O)c1Cl,.,.,.,.,.,.
CN1c2ccc([N+](=O)[O-])cc2N(C)C1(C)c1ccccc1 (configuration not stated),57,.,.,.,.,/
Cc1cc(NC(=O)/C=C/c2ccc(Cl)cc2)no1,.,.,.,.,.,.
COC(=O)c1ccc(C(=O)OC)c(NC(=O)COC(=O)C2CC2C)c1 (configuration not stated),.,.,.,.,.,76
Clc1ccc(SCCOCCN2CCc3ccccc3C2)cc1,66,.,.,.,.,88
O=C1N(Cc2cccc(Cl)c2)C[C@@H]2C[C@@H](c3c[nH]c4ccccc34)N3CCC[C@@]123,58.1,.,.,.,.,.
COC(=O)c1ccccc1NC(=S)NC(NC(=O)c1ccccc1[N+](=O)[O-])C(Cl)(Cl)Cl (configuration not stated),.,.,.,.,.,95.6
O=S(=O)(Nc1cccc(-c2cn3cccnc3n2)c1)c1ccc(F)cc1,.,.,.,.,.,71
COc1ccc(C2C(C#N)=C3NC(=O)c4c(sc5c4CCCCC5)N3C3=C2C(=O)CC(C)(C)C3)cc1 (configuration not stated),.,.,.,.,.,88
Cc1cccc(Cl)c1OCCCCn1ccnc1,66,.,.,.,.,98
OCCN1CCN(c2nc(-c3ccccc3)c3cc(Br)ccc3n2)CC1,.,.,.,.,.,/
COc1ccc(N(C(C)C(=O)N/N=C(\C)C(C)(C)C)S(C)(=O)=O)cc1 (configuration not stated),.,.,.,.,.,.
Cc1ccc2c(c1)[C@@H]1CN(C)CC[C@@H]1N2S(=O)(=O)c1ccc(F)cc1,.,.,.,.,.,88
CNNC(=S)Nc1cccc(C(F)(F)F)c1,.,.,.,?,.,/
O=C1N(Cc2cccc(Cl)c2)C[C@@H]2C[C@@H](c3ccc4nonc4c3)N3CCC[C@@]123,.,.,.,.,.,59.7
Cc1cc(/C=N/NC(=O)C(O)(c2ccccc2)c2ccccc2)c(C)n1-c1cccc(C(=O)O)c1,.,.,.,.,.,/
COc1ccc(/C=C/C(=O)c2cc(F)ccc2OC(=O)c2ccccc2)cc1OC,.,.,.,.,/,100.3
Cc1cc(=O)n(C)c(=O)n1CCCCOc1ccc([N+](=O)[O-])cc1,.,.,.,.,50,.
